As usually defined, the IC50 is the concentration needed to halve the response being measured. By EC50 is commonly meant the concentration that produces a half-maximal response.

In assay [1] the target is T1, Transient receptor potential cation channel subfamily M member 2 (Homo sapiens, UniProt O94759). Kind of assay: Inhibition of TRPM2 (unknown origin).
For assay [2], the target named is T1, Transient receptor potential cation channel subfamily M member 2. Put plainly: Antagonist activity at human TRPM2 expressed in HEK293 cells assessed as inhibition of ADPR-induced maximum outward potassium current at +15 mV by whole-cell patch-clamp electrophysiology. It counts as cell-based. The method in brief:
(§1)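 Stable clonal HEK293 line expressing human TRPM2 (with EGFP, G418-selected). Whole-cell patch clamp at room temperature; bath had 140 mM NMDG, 1 mM Ca2+, pH 7.4; KCl/EGTA pipet solution held 200 nM free Ca2+. Channel was activated by 100 μM ADPR in the pipet, and analogue was added to the same pipet solution. Read-out: maximum outward current at +15 mV from repeated ramps every 5 s over 450 s.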

Assay [3] shares this target. Kind of assay: Antagonist activity at human TRPM2 expressed in HEK293 cells assessed as inhibition of ADPR-induced maximum outward potassium current at 100 uM at +15 mV by whole-cell patch-clamp electrophysiology. It counts as cell-based. In short, it runs like this:
as §1
On the technique in general: Patch clamp records ionic current or voltage across a cell membrane.

Assay [4] shares this target. Put plainly: Antagonist activity at human TRPM2 expressed in HEK293 cells assessed as inhibition of ADPR-induced maximum outward potassium current at 900 uM at +15 mV by whole-cell patch-clamp electrophysiology. It counts as cell-based. In short, it runs like this:
as §1

The target is the same in assay [5]. Kind of assay: Inhibition of human recombinant TRPM2.
The target is the same in assay [6]. Put plainly: Antagonist activity at human TRPM2 expressed in HEK293 cells assessed as partial inhibition of ADPR-induced maximum outward potassium current at +15 mV by whole-cell patch-clamp electrophysiology. It counts as cell-based. The method in brief: as §1
Assay [7] has the same target. Kind of assay: Inhibition of human TRPM2 expressed in HEK293 cells assessed as inhibition of H2O2-induced intracellular calcium level by patch clamp technique. The class given is cell-based.
The target is the same in assay [8]. Kind of assay: Activation of TRPM2 (unknown origin). In short, it runs like this: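 Whole-cell patch clamp at room temperature on a HEK293 clone stably expressing human TRPM2 with EGFP (G418-selected). Bath solution: 140 mM NMDG, 5 mM KCl, 3.3 mM MgCl₂, 1 mM CaCl₂, HEPES pH 7.4. KCl pipet solution with free Ca²⁺ buffered to 200 nM by EGTA, plus 100 μM ADPR. Cells held at −50 mV with 140 ms ramps from −85 mV every 5 s for 450 s. Read-out was the maximum outward current at +15 mV.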

Assay [9] shares this target. Put plainly: Inhibition of human TRPM2 expressed in HEK293 cells assessed as inhibition of ADP-ribose-induced current by patch clamp electrophysiology. The class given is cell-based. In short, it runs like this: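 Whole-cell patch clamp of a stable HEK293 clone co-expressing human TRPM2 and EGFP (G418-selected), at room temperature. Bath: 140 mM NMDG, 1 mM Ca²⁺, pH 7.4. Pipette: KCl-based with 200 nM free Ca²⁺ and 100 μM ADPR, with analogue added to it (0.1% DMSO for lipophilic ones). Voltage ramps from −85 mV every 5 s for 450 s. Maximum outward current at +15 mV is normalised to the ADPR control and fitted to a logistic curve for IC50.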

Assay [10] has the same target. Kind of assay: Partial antagonist activity at TRPM2 in human polymorphonuclear neutrophils assessed as reduction in A5 peptide-induced intracellular calcium accumulation at 100 uM preincubated for 15 mins followed by A5 peptide-challenge by fluorescence microscopic analysis relative to control. On the set-up: scale not given: the % may be the effect or the level left. It counts as cell-based. In short, it runs like this:
(§2)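 Primary human PMN were used within 6 h of blood donation, loaded with 4 μM Fura-2/AM for 30 min at 37 °C, and plated on fibronectin/BSA-coated coverslips. Cells were preincubated 15 min at ambient temperature with 10 mM ascorbate plus 100 μM analogue. About 70 s into recording they were stimulated with 1 μM fMLP or 10 μM A5 peptide. Read-out: ratiometric Ca2+ imaging, single-cell traces synchronized to the first peak.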

Assay [11] has the same target. Kind of assay: Partial antagonist activity at TRPM2 in human polymorphonuclear neutrophils assessed as reduction in fMLP-induced chemotaxis at 100 uM preincubated for 15 mins followed by fMLP-challenge by microscopic analysis. In short, it runs like this: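 Primary human PMN at 3 × 10^6/mL, in Ca2+ buffer with 10% autologous plasma, were held 15 min at room temperature with 100 μM analogue in fibronectin-coated microfluidic chemotaxis slides. A 0→50 nM fMLP gradient was applied, and bright-field images were taken every 30 s for 1 h. Cells were tracked manually; read-out was displacement along the gradient.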

Assay [12] has the same target. Kind of assay: Partial antagonist activity at TRPM2 in human polymorphonuclear neutrophils assessed as reduction in fMLP-induced intracellular calcium accumulation at 100 uM preincubated for 15 mins followed by fMLP-challenge by fluorescence microscopic analysis relative to control. It counts as cell-based. On the set-up: scale not given: the % may be the effect or the level left. The method in brief:
as §2
Background: Calcium flux is commonly read through the fluorescence of an indicator in the cells.

The target is the same in assay [13]. Put plainly: Inhibition of TRPM2 (unknown origin) expressed in HEK293 cells assessed as inhibition of ADP-ribose-induced current by patch clamp technique. It counts as cell-based.

Activity calls are given as the source filed them. No cut-off for these calls is given here.

T1 sequence (O94759 whole entry): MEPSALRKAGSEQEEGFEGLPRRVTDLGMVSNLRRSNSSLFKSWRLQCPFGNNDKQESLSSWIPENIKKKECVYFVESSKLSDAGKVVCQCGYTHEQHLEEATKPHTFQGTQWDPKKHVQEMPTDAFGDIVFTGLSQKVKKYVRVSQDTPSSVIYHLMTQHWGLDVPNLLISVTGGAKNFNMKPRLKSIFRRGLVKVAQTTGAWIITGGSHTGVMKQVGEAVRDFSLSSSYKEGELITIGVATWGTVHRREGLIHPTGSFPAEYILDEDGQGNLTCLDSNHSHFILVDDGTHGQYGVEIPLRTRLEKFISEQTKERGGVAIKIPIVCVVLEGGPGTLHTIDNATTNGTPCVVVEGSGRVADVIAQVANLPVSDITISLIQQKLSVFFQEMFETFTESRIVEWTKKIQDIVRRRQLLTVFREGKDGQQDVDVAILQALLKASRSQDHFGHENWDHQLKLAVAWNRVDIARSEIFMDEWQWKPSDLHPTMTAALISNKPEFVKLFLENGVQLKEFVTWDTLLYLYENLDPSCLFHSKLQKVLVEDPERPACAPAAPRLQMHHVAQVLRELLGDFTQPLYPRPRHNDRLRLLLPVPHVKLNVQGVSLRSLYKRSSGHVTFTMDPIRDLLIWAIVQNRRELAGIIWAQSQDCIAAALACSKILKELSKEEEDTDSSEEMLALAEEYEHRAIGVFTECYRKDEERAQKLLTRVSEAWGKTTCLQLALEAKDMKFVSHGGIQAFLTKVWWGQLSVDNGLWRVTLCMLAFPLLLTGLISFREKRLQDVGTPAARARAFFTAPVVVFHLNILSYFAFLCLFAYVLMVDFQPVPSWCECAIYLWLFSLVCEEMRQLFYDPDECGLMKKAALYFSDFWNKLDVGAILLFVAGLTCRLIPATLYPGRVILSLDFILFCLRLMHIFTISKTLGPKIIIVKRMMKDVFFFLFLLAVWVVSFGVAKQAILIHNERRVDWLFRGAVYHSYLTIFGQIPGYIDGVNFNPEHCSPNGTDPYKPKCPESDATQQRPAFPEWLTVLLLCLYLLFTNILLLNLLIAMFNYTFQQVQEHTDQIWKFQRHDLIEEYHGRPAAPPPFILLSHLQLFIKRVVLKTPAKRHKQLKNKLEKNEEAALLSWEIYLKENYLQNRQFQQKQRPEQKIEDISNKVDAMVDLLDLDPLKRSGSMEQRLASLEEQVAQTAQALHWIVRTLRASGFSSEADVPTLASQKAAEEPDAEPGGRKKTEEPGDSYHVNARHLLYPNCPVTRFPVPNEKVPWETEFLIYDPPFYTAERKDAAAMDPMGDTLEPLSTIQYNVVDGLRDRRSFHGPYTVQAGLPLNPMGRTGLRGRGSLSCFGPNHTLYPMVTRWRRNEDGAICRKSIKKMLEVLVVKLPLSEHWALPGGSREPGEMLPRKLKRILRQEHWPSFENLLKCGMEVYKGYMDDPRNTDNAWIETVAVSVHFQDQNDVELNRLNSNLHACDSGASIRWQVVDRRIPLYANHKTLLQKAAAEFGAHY

In assay [1], `Clc1ccccc1C(c1ccccc1)(c1ccccc1)n1ccnc1` [CLOTRIMAZOLE] came in with an IC50 of under 3 µM.

Take `Nc1ncnc2c1nc(-c1ccsc1)n2[C@@H]1O[C@H](COP(=O)(O)OP(=O)(O)OC[C@H]2OC(O)[C@H](O)[C@@H]2O)[C@@H](O)[C@H]1O` (stereo not given in full): the IC50 in assay [2] (read-out: IC50) was 51 µM.

`Nc1ncnc2c1nc(-c1ccccc1)n2[C@@H]1O[C@H](COP(=O)(O)OP(=O)(O)OC2CCCC2)[C@@H](O)[C@H]1O`: the IC50 in assay [2] (read-out: IC50) came out at 15 µM. Also, in assay [3], the inhibition result was “Active”.

In the case of `Nc1ncnc2c1nc(-c1ccccc1)n2[C@@H]1O[C@H](Cn2cc(COC[C@H]3OC(O)[C@H](O)[C@@H]3O)nn2)[C@@H](O)[C@H]1O` (stereo not given in full), the inhibition entry in assay [3] was “inactive”.

Turning to `Nc1ncnc2c1ncn2[C@@H]1O[C@H](CNc2c(NC[C@H]3O[C@@H](O)[C@H](O)[C@@H]3O)c(=O)c2=O)[C@@H](O)[C@H]1O`, the inhibition result in assay [3] is “inactive”.

For the compound `CCCCNc1c(NC[C@H]2O[C@@H](n3cnc4c(N)ncnc43)[C@H](O)[C@@H]2O)c(=O)c1=O`, in [3], the inhibition result was “inactive”.

Consider `Nc1ncnc2c1nc(Cl)n2[C@@H]1O[C@H](COP(=O)(O)O)[C@@H](O)[C@H]1O`, for which the IC50 entry in assay [2] (hek293) is listed as “Not Active”. Besides, the inhibition entry in [4] is “inactive”.

Take `Cc1cccc(Nc2ccccc2C(=O)O)c1C` [MEFENAMIC ACID]: in assay [5], the IC50 was 124 µM.

Consider `Nc1ncnc2c1nc(Br)n2[C@@H]1O[C@H](COP(=O)(O)OP(=O)(O)OC[C@H]2OC(O)[C@H](O)[C@@H]2O)[C@@H](O)[C@H]1O` (stereo not given in full), for which the IC50 in [2] (read-out: IC50) came out at 300 µM.

`CC(=O)c1cccc(-c2nc3c(N)ncnc3n2[C@@H]2O[C@H](COP(=O)(O)OP(=O)(O)OC[C@H]3OC(O)[C@H](O)[C@@H]3O)[C@@H](O)[C@H]2O)c1` (stereo not given in full): the IC50 in [2] (read-out: IC50) was determined as 49 µM.

As to `Nc1ncnc2c1nc(-c1ccccc1)n2[C@H]1C[C@H](O)[C@@H](COP(=O)(O)OP(=O)(O)OC[C@H]2OC(O)[C@H](O)[C@@H]2O)O1` (stereo not given in full), the IC50 in assay [2] (read-out: IC50) is 3 µM. Also, the inhibition entry in assay [4] is “Active”.

For the compound `Nc1ncnc2c1ncn2[C@@H]1O[C@H](COP(=O)(O)OP(=O)(O)OC2CCCC2)[C@@H](O)[C@H]1O`, the IC50 in assay [6] was under 900 µM.

The compound `Nc1ncnc2c1ncn2[C@@H]1O[C@H](COP(=O)(O)O)[C@@H](O)[C@H]1O` [ADENOSINE PHOSPHATE] had an IC50 in assay [1] of 70 µM. For the same compound, in [4], the inhibition result is “inactive”.

For `Nc1nc(F)nc2c1ncn2[C@@H]1O[C@H](COP(=O)(O)OP(=O)(O)OC[C@H]2OC(O)[C@H](O)[C@@H]2O)[C@@H](O)[C@H]1O` (stereo not given in full), the IC50 result in assay [2] (hek293) is “Not Active”.

For `Nc1ncnc2c1nc(-c1ccc(CC(N)C(=O)O)cc1)n2[C@@H]1O[C@H](COP(=O)(O)O)[C@@H](O)[C@H]1O` (stereo not given in full), in [3], the inhibition entry is “inactive”.

Consider `O=C(O)c1cccnc1Nc1cccc(C(F)(F)F)c1` [NIFLUMIC ACID], for which the IC50 in [5] amounted to 149 µM.

With `CCCCCc1ccc(/C=C/C(=O)Nc2ccccc2C(=O)O)cc1`, in [7], the IC50 came to 1.7 µM.

As to `COc1ncnc2c1ncn2[C@@H]1O[C@H](COP(=O)(O)OP(=O)(O)OC[C@H]2OC(O)[C@H](O)[C@@H]2O)[C@@H](O)[C@H]1O` (stereo not given in full), the 50% inhibitory concentration (IC50) entry in [2] (hek293) was “Not Active”.

In the case of `O=c1[nH]cnc2c1ccn2[C@@H]1O[C@H](COP(=O)(O)OP(=O)(O)OC[C@H]2OC(O)[C@H](O)[C@@H]2O)[C@@H](O)[C@H]1O` (stereo not given in full), the IC50 entry in assay [2] (hek293) is reported as “Not Active”.

For the compound `Nc1ncnc2c1ncn2[C@@H]1O[C@H](COP(=O)(O)OP(=O)(O)OC[C@H]2OC(O)[C@H](O)[C@@H]2O)[C@@H](O)[C@H]1O` (stereo not given in full), the EC50 in assay [8] was found to be 100 µM.

Consider `Nc1ncnc2c1ncn2[C@@H]1O[C@H](COP(=O)(O)OP(=O)(O)O)[C@@H](O)[C@H]1O`, for which the inhibition entry in assay [4] was “inactive”.

For `O=c1[nH]cnc2c1ncn2[C@@H]1O[C@H](COP(=O)(O)OP(=O)(O)OC[C@H]2OC(O)[C@H](O)[C@@H]2O)[C@@H](O)[C@H]1O` (stereo not given in full), the IC50 entry in assay [2] (hek293) is recorded as “Not Active”.

`Cc1cccc(Nc2ccccc2C(=O)O)c1`: the IC50 in [9] stood at 76 µM.

On to `Nc1ncnc2c1ncn2CCCCOP(=O)(O)OP(=O)(O)OC[C@H]1OC(O)[C@H](O)[C@@H]1O` (stereo not given in full), for which, in assay [3], the inhibition entry was “inactive”.

Turning to `O=C(O)c1ccccc1Nc1cccc(C(F)(F)F)c1` [FLUFENAMIC ACID], the IC50 in [5] is 70 µM.

The compound `Clc1ccc(COC(Cn2ccnc2)c2ccc(Cl)cc2Cl)cc1` (stereo not given) [ECONAZOLE] displayed an IC50 in [1] of under 3 µM.

Turning to `Nc1ncnc2c1ncn2[C@@H]1O[C@H](COP(=O)(O)OP(=O)(O)OP(=O)(O)OC[C@H]2OC(O)[C@H](O)[C@@H]2O)[C@@H](O)[C@H]1O` (stereo not given in full), the inhibition entry in [4] was “inactive”.

With `Nc1ncnc2c1nc(-c1ccccc1)n2[C@@H]1O[C@H](COP(=O)(O)OP(=O)(O)OC[C@H]2OC(O)[C@H](O)[C@@H]2O)[C@@H](O)[C@H]1O` (stereo not given in full), in assay [2] (read-out: IC50), the IC50 turned out to be 11 µM. For the same compound, the values for the Activity in [10] and in [12] were 31.4% and 31.8%, respectively. Also, the result in assay [11] was Active.

On to `Nc1ncnc2c1cc(Br)n2[C@@H]1O[C@H](COP(=O)(O)OP(=O)(O)OC[C@H]2OC(O)[C@H](O)[C@@H]2O)[C@@H](O)[C@H]1O` (stereo not given in full), for which the IC50 entry in assay [2] (hek293) is given as “Not Active”.

On to `Nc1ncnc2c1ncn2[C@@H]1O[C@H](CNc2c(NC3CCCC3)c(=O)c2=O)[C@@H](O)[C@H]1O`, for which the inhibition result in assay [3] is “inactive”.

In the case of `Nc1ncnc2c1nc(N)n2[C@@H]1O[C@H](COP(=O)(O)OP(=O)(O)OC[C@H]2OC(O)[C@H](O)[C@@H]2O)[C@@H](O)[C@H]1O` (stereo not given in full), the IC50 entry in assay [2] (hek293) is recorded as “Not Active”.

On to COPPER, for which the IC50 in [13] turned out to be 2.6 µM.

`CCCCCCNc1c(NC[C@H]2O[C@@H](n3cnc4c(N)ncnc43)[C@H](O)[C@@H]2O)c(=O)c1=O`: the inhibition entry in assay [3] is “inactive”.

The record behind these values is ChEMBL document CHEMBL3108672, “Structure-activity relationship of adenosine 5'-diphosphoribose at the transient receptor potential melastatin 2 (TRPM2) channel: rational design of antagonists” (J Med Chem, 2013).
